Measured values of several laboratories.
Target: Serine/threonine-protein kinase 32A (STK32A, Homo sapiens, UniProt Q8WU08)

The remaining binding of c1cnn2ncc(-c3ccnc(N4CCC45COC5)n3)c2c1 is reported as 58% (binding; 1 µM).
Cc1c[nH]c2nccc(Oc3c(F)cc(Nc4cc(Cl)nc(N)n4)cc3F)c12 gave a remaining binding of 86% (cell-free assay; competition with immobilised ligand; 0.1 µM).
The remaining binding of O=C(NCC1CCOCC1)c1n[nH]cc1NC(=O)c1c(F)cccc1F is reported as 88% (binding; competition with immobilised ligand; 1 µM).
For N#CC1(c2ccccn2)CCN(Cc2cc(C(=O)N3CCCC3)c(=O)n3ccccc23)CC1, the remaining binding was 98% (cell-free assay; competition with immobilised ligand; 1 µM).
CN(C)c1ncc(F)c(-c2cnn3ncccc23)n1 has a remaining binding of 100% (binding; 1 µM).
O=C(c1ccc(Nc2ncc(Cl)c(-c3ccc(Cl)s3)n2)cc1)N1CCC(N2CCCC2)CC1 gave a remaining binding of 70% (binding; competition with immobilised ligand; 1 µM).
With CN(C(=O)c1ccccc1)c1cc(N(C)c2ccc3c(c2)CCc2ccc(C(=O)NCCN4CCOCC4)cc2C3=O)ccc1F the remaining binding was 68% (cell-free assay; competition with immobilised ligand; 1 µM).
For C[C@H]1CCN(c2nccc(-c3cnn4ncccc34)n2)C1, the remaining binding was 64% (binding; 1 µM).
Cc1cnc(Nc2ccc(C(=O)N3CCC(N4CCCC4)CC3)cc2)nc1-c1cc2ccccc2s1 gave a remaining binding of 79% (binding; competition with immobilised ligand; 1 µM).
CN([C@@H]1CCc2c(CC(=O)O)c3cc(S(C)(=O)=O)ccc3n2C1)S(=O)(=O)c1ccc(F)cc1 gave a remaining binding of 100% (cell-free assay; competition with immobilised ligand; 1 µM).
The remaining binding of C=CC(=O)N1CCC(C(=O)NCC(=O)N2CCN(c3nc(-c4cnc(N)nc4C(F)F)nc(N4CCOCC4)n3)CC2)CC1 is reported as 91% (binding; competition with immobilised ligand; 1 µM).
N[C@@H]1CCN(c2nccc(-c3cnn4ncccc34)n2)C1 gave a remaining binding of 98% (binding; 1 µM).
With C[C@@H](c1ccc(-n2cnc3c(N)ncnc32)cc1)N1CCc2nn(C)c(Cc3ccccc3)c2C1=O the remaining binding was 94% (binding; competition with immobilised ligand; 0.1 µM).
For CN(C)c1nccc(-c2cnn3ncccc23)n1, the remaining binding was 81% (binding; 1 µM).
The remaining binding of CCC(=O)N[C@H]1CC[C@@H](C(=O)N(C)c2ccc(-c3nc4ccccc4o3)cc2)C1 is reported as 98% (cell-free assay; competition with immobilised ligand; 1 µM).
The remaining binding of O=C(NCCCN1CCOCC1)c1ccc(Nc2ncc(Cl)c(-c3ccc(Cl)s3)n2)cc1 is reported as 93% (binding; competition with immobilised ligand; 1 µM).
CCN1CCN(Cc2ccc(C(=O)Nc3ccc(C)c(Oc4ccc5c(c4)CC(=O)N5)c3)cc2C(F)(F)F)CC1 gave a remaining binding of 100% (binding; competition with immobilised ligand; 1 µM).
COc1cnc(Nc2cccc(S(N)(=O)=O)c2)nc1N1CCN(c2ccccc2)CC1 gave a remaining binding of 94% (binding; competition with immobilised ligand; 1 µM).
CC1CCCN1c1nccc(-c2cnn3ncccc23)n1 (stereo not shown) has a remaining binding of 100% (binding; 1 µM).
For CNC(=O)Nc1ccc2c(c1)CC[C@@]21OC(=O)N(CC(=O)N(Cc2ccc(F)cc2)[C@@H](C)C(F)(F)F)C1=O, the remaining binding was 88% (binding; competition with immobilised ligand; 1 µM).
The remaining binding of CN(c1nccc(-c2cnn3ncccc23)n1)C1CC1 is reported as 100% (binding; 1 µM).
For COc1ccc2c(c1)O[C@H](c1ccc(OC)c(OC)c1)C[C@@H]2NC(=O)C1(c2ccc3c(c2)OC(F)(F)O3)CC1, the remaining binding was 100% (cell-free assay; competition with immobilised ligand; 1 µM).
